From PubChem BioAssay
Shown are actives, neighbours in structure and some others; about 2.6% of the full set was active somewhere.
UCH37 DUB inh – blocks the human deubiquitinase UCH37; purified proteasome/UCH37, Ub-AMC cleavage fluorescence; inhibition, % (test concentration not listed); hit rate 0.33% among 330,000;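 active = mean inhibition over replicate wells above about 20%, limit read from the data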
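Material: human UCH37 enzyme supplied as purified proteasome complex / Amount: 0.15 nM proteasome as dispensed / Buffer or medium: pH 7.4 Tris-HCl (50 mM) with ovalbumin, ATP-MgCl2, DTT / Times: preincubation 30 min, reaction 25 min, room temperature / Technique: AMC fluorescence from Ub-AMC cleavage, excitation 355 nm, emission 460 nm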
FGF22 binding – FGF22 (human) thermal shift binding; Q9HCT0; activity (Tm shift, normalised), % at 9.99 µM; recombinant FGF22 thermal shift, SYPRO orange fluorescence; percent of sucrose octasulfate shift, DMSO zero; hit rate 1.5% among 340,000; AID 651658;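 active = mean Tm shift, scaled 0 neutral to 100 positive control, at about 1.3% or above, every replicate too, limit read from the data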
Target sequence (Q9HCT0 whole entry, looked up): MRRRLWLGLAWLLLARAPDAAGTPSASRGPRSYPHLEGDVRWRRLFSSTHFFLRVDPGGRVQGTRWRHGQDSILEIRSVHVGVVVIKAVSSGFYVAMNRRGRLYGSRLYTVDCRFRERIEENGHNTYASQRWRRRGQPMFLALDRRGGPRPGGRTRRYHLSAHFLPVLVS
Casp6 inh – blocks human caspase-6 cleavage activity. inhibition, % at 12.5 µM. AID 686996. purified caspase-6, Z-VEID-R110 cleavage fluorescence. P55212. hit rate 0.53% among 350,000;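 active = mean inhibition across replicates at least about 35%, with every replicate also reaching that limit, limit read from the data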
Target sequence (P55212 24-179 limits assumed): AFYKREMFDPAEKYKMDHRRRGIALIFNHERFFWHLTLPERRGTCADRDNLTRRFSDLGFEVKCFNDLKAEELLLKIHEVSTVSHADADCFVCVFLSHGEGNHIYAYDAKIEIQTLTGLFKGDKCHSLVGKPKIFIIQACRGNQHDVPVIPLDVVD
Target sequence (P55212 194-293 limits assumed): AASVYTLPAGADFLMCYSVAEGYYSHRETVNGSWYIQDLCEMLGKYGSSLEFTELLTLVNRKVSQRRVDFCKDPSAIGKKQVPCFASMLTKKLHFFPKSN
SIRT5 block – inhibitors of human sirtuin-5 desuccinylase. Q9NXA8. hit rate 1.1% among 330,000. inhibition, % at 15 µM. Purified SirT5, succinyl-peptide AMC, trypsin-coupled fluorescence; in the data active = inhibition above about 15%
NSD2 HMT inh – blocks human histone methyltransferase NSD2; hit rate 0.54% among 310,000; O96028; inhibition, % at 12.5 µM; NSD2 peptide methylation, AlphaScreen, 120 min; in the data active = inhibition above about 50%
Large screens that a line does not name were inactive.

CCCC(=O)Nc1ccc2c(c1)OC[C@@H](C)N(Cc1nccs1)C[C@H](C)[C@@H](OC)CN(C)C2=O	none (no result: UCH37 DUB inh, NSD2 HMT inh)
CCOc1ncccc1C(=O)OC(C)C(=O)Nc1ccc(N2CCOCC2)cc1 (stereo not given)	Casp6 inh 35
O=C(CNS(=O)(=O)c1ccccc1)NCC(=O)N1CCCCC1	SIRT5 block 15
C/C=C/c1ccc2c(c1)O[C@@H](CN(C)C(=O)NC1CCCCC1)[C@H](C)CN([C@H](C)CO)S2(=O)=O	none (no result: UCH37 DUB inh, NSD2 HMT inh)
CC(C)[C@H](NC(=O)OCc1ccccc1)C(=O)OCC(=O)NCc1ccco1	FGF22 binding 43.1 (no result: SIRT5 block)
CN(CCOC(=O)c1cccc(F)c1)Cc1ccccc1	FGF22 binding 43 (no result: UCH37 DUB inh)
COc1ccc(N(CC(=O)Nc2cccnc2)S(C)(=O)=O)cc1	FGF22 binding 43.0
COc1cc(/C=C(\NC(=O)c2ccccc2)C(=O)NCCO)c([N+](=O)[O-])cc1OC	none (no result: FGF22 binding, Casp6 inh, SIRT5 block)
C[C@@H]1CN([C@H](C)CO)C(=O)c2cc(NS(C)(=O)=O)ccc2O[C@@H]1CN(C)C(=O)Nc1ccc2c(c1)OCO2	none (no result: UCH37 DUB inh, NSD2 HMT inh)
O=C(CNS(=O)(=O)c1ccccc1)N/N=C/c1ccc(O)cc1	FGF22 binding 43 (no result: UCH37 DUB inh)
Cc1cccc(-c2ccc([C@H]3[C@@H](CO)N4CCCCN(Cc5cccnc5)C[C@H]34)cc2)c1	none (no result: UCH37 DUB inh, NSD2 HMT inh)
Cn1nnc2cc(C(=O)Nc3ccccc3)ccc21	none
COc1ccc(CNC(=O)C2CCN(S(=O)(=O)c3ccc4nc5c(c(C(=O)O)c4c3)CCCC5)CC2)cc1	Casp6 inh 54.0 (no result: UCH37 DUB inh)
COc1ccc(S(=O)(=O)Nc2ccc3c(c2)C(=O)N([C@@H](C)CO)C[C@H](C)[C@H](CN(C)Cc2ccc(Cl)c(Cl)c2)O3)cc1	none (no result: UCH37 DUB inh, NSD2 HMT inh)
O=C(O)c1ccccc1NS(=O)(=O)c1ccc(NN=Cc2ccc(F)cc2)c([N+](=O)[O-])c1	none (no result: FGF22 binding, Casp6 inh, SIRT5 block)
CCCc1nc(NCCCOCC)c2nnn(Cc3ccccc3)c2n1	SIRT5 block 17
C[C@H](CO)N1C[C@H](C)[C@@H](CN(C)S(=O)(=O)c2ccccc2)Oc2ccc(NS(=O)(=O)c3ccc(Cl)cc3)cc2CC1=O	none (no result: UCH37 DUB inh, NSD2 HMT inh)
O=C(C[C@H]1C[C@@H]2c3cc(NS(=O)(=O)c4ccc(F)cc4)ccc3O[C@@H]2[C@@H](CO)O1)NCc1ccc(Oc2ccccc2)cc1	SIRT5 block 15 (no result: UCH37 DUB inh, NSD2 HMT inh)
NC(=N\N=Cc1ccco1)/C(N)=N/N=Cc1ccco1	Casp6 inh 62
Cc1ccccc1Nc1cc2ccccc2c(=O)[nH]1	none (no result: FGF22 binding, Casp6 inh, SIRT5 block, NSD2 HMT inh)
COc1ccccc1NC(=O)N[C@@H]1CC[C@@H](CC(=O)N[C@H](C)c2ccccc2)O[C@@H]1CO	none (no result: UCH37 DUB inh, NSD2 HMT inh)
COC(=O)c1ccccc1Nc1ccccc1	none (no result: FGF22 binding, Casp6 inh, SIRT5 block)
CC(C)=CC(=O)Nc1ccc(OCc2ccccc2)cc1	FGF22 binding 73.6
Cc1cccc(S(=O)(=O)N2CCCCN3[C@H](CO)[C@@H](c4ccc(-c5ccccc5)cc4)[C@H]3C2)c1	SIRT5 block 21.6 (no result: UCH37 DUB inh, NSD2 HMT inh)
C=CCc1ccc(OCC(O)CN2CCc3ccccc3C2)c(OC)c1 (stereo not given)	none
COc1cc(-c2nc(CN3CCN(CC(C)C)C(=O)[C@@H]3C)c(C)o2)ccc1F	none
O=C(COC(=O)c1nc(Cl)ccc1Cl)c1ccc(Cl)s1	FGF22 binding 44
COc1ccc(/C=C2/C(=O)N(c3ccccc3)N=C2C)cc1	none (no result: FGF22 binding, Casp6 inh, SIRT5 block)
CCOc1cc(C=Nn2cnnc2)ccc1OCC(=O)Nc1ccccc1OC	none (no result: FGF22 binding, Casp6 inh, SIRT5 block, NSD2 HMT inh)
Cc1nn(CC(=O)N(C)C)c(=O)c2ccccc12	SIRT5 block 19 (no result: FGF22 binding)
CSc1ccc(S(=O)(=O)Nc2ccc(OCC(=O)N3CCOCC3)cc2)cc1	FGF22 binding 43
Cc1noc(C)c1NC(=O)N(C)C[C@@H]1Oc2ccc(NS(C)(=O)=O)cc2CC(=O)N([C@@H](C)CO)C[C@H]1C	none (no result: UCH37 DUB inh, Casp6 inh, SIRT5 block, NSD2 HMT inh)
COc1ccc(NC(=O)CSCCc2ccccn2)cc1OC	none
O=C1CC(c2ccccc2)CC(O)=C1C=Nc1ccccc1 (stereo not given)	FGF22 binding 44
COc1ccc(C(=O)c2no[n+]([O-])c2C(=O)c2ccc(OC)cc2)cc1	none (no result: FGF22 binding, Casp6 inh, SIRT5 block, NSD2 HMT inh)
CN1C(=O)c2cc(NC(=O)C3CCCCC3)ccc2OC[C@@H]2O[C@@H](CC(=O)NCc3ccccc3F)CC[C@H]21	none (no result: UCH37 DUB inh, NSD2 HMT inh)
O=C(C[C@H]1CC[C@H]2[C@@H](COC[C@H](O)CN2C(=O)Nc2ccccc2)O1)NCc1ccccc1F	none (no result: UCH37 DUB inh, NSD2 HMT inh)
Fc1ccccc1COc1ccc2ccccc2c1CNc1nn[nH]n1	FGF22 binding 43.0
O=C(Nc1ccc(F)cc1)c1cc(-c2ccccc2)no1	FGF22 binding 43
COc1ccc(C(=O)C2CCN(C(=S)Nc3ccc(F)cc3)CC2)cc1	none (no result: NSD2 HMT inh)
